Compound activity (PubChem)
An excerpt weighted towards active compounds, which were near 4.7% of everything screened.
MrgX1 antag: human MrgX1 receptor antagonism, primary screen. B-score at 10 µM. MRGX1-HEK293 calcium flux, Fluo-4, BAM8-22 antagonism; active compounds read low. Q96LB2. 310,000 compounds, 1.3% hits;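 active means calcium-response B-score plate-corrected more than 3 library SD below zero, starting fluorescence within 5 deviations, no agonist response on first addition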;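 further: peak minus trough fluorescence over baseline after final BAM8-22 challenge near maximal dose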
Target sequence (Q96LB2 whole entry, looked up): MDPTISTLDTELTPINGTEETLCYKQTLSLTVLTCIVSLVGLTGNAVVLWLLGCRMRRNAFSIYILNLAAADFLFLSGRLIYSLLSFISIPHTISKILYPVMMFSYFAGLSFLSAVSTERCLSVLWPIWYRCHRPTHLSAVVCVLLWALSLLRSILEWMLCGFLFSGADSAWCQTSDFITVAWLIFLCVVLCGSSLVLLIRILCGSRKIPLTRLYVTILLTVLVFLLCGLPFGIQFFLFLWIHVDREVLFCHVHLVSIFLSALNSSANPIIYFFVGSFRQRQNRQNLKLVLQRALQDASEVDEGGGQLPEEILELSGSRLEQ
MrgX1 ag: agonists of human MrgX1 receptor | AID 588627 | MrgX1-HEK293 cells, Fluo-4 calcium fluorescence, agonist mode; active compounds read high | 310,000 compounds, 0.44% hits | Q96LB2 | B-score at 10 µM;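 active means calcium response B-score plate-corrected fluorescence ratio at least 3 library SD, with starting fluorescence B-score inside 5 SD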
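Test system: HEK293 cells stably expressing human MrgX1 receptor; amount: 15,000 cells per well; doses: compound delivered in addition one of three; times: overnight plating before 1 h dye loading; detection: Fluo-4 NW calcium-flux fluorescence, kinetic read; read-out basis: B-scored fluorescence response ratio; controls: positive and negative controls per plate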
KCC2 mod: modulates chloride dependent transport by human KCC2; Q9H2X9; KCC2 cells, thallium flux FluoZin-2 fluorescence; B-score of Tl+ flux slope (higher = more flux/activation; lower = inhibition) at 10 µM; 190,000 compounds, 2.2% hits; AID 1456;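 active means thallium flux slope and its plate-corrected score both differing from the plate sample mean at a set confidence after two filtering rounds, in either direction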;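 further: slope of fluorescence scaled to starting intensity during 10 to 20 s after thallium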
RGS4 inh: human RGS4 inhibition | P49798 | HEK293 M3R/RGS4 inducible, Fluo-4 calcium flux; active compounds read high; triggered by carbachol at its EC20 | B-score at 10 µM | 310,000 compounds, 0.45% hits;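 active means B-score, a plate-corrected calcium signal, over three deviations above library mean, with baseline fluorescence within five deviations of library mean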;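 further: RGS4 expression induced by doxycycline in cells with stable M3 receptor; B-score is computed from the integrated fluorescence ratio over baseline after carbachol; higher B-score means a larger calcium signal and so more RGS4 inhibition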
Target sequence (P49798 whole entry, looked up): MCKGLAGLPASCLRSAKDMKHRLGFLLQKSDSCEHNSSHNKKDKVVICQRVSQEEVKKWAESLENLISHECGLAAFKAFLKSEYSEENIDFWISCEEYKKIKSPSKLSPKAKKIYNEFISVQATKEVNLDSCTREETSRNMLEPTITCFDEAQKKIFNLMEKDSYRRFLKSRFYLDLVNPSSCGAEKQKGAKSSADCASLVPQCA
RGS4 act: potentiators or activators of RGS4. HEK293 M3R/inducible RGS4, carbachol calcium flux Fluo4; active compounds read low. B-score at 10 µM. 310,000 compounds, 0.92% hits. AID 463111;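 active means B-score of the integrated calcium signal more than 4 SD below the library mean, with starting fluorescence not abnormally high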;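 further: negative B-score means reduced calcium response which marks RGS4 activation or potentiation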
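Material: Inducible-RGS4 HEK293 cells carrying M3 receptor; also added: carbachol at ECmax as muscarinic agonist stimulus; incubation: compound preincubation 20 min at room temperature before agonist; signal: Fluo4-AM (2 µM) calcium-flux fluorescence, kinetic read; measure: integrated calcium ratio converted to B score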
MrgX1 PAM: allosterically activates human MrgX1 receptor signaling. Q96LB2. B-score at 10 µM. MrgX1-HEK293, Fluo-4 calcium flux, FDSS; active compounds read high. 310,000 compounds, 0.63% hits. AID 588675;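 active means plate-corrected calcium response at least 3 library SD above typical, normal starting fluorescence, not activating the receptor alone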;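 further: compound read alongside a low EC10 to EC30 dose of BAM8-22 agonist; peak minus trough fluorescence over baseline measured at the second addition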
KCC2 sec1: KCC2 (human) modulation, secondary assay. shares compounds with KCC2 mod. HEK293-KCC2, thallium flux, FluoZin2 fluorescence; active compounds read high. normalised thallium flux (F/F0 slope) at 10 µM. 3,700 compounds, 15% hits. AID 1713;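 active means thallium flux slope above the same plate's solvent-only control mean plus 3 SD; inconclusive means the two replicate wells disagree; inactive means no significant difference from solvent-only control wells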
KCC2 bumet counter: thallium flux despite bumetanide block in KCC2 cells, secondary assay 3 | shares compounds with KCC2 mod | HEK293-KCC2 + bumetanide/ouabain, thallium flux FluoZin2; active compounds read high | normalized thallium flux at 10 µM | 3,700 compounds, 49% hits | AID 1714;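 active means thallium entry rate above the same plate's blocked-transporter control wells by more than 3 SD; inconclusive means the two repeat wells disagree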;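 further: raw slope of fluorescence over initial fluorescence between 10 and 20 s after thallium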
KCC2 secondary2: confirmation of human KCC2 transport modulators; shares compounds with KCC2 mod; 3,700 compounds, 23% hits; HEK293-KCC2, thallium flux FluoZin2 fluorescence; actives lie on both sides; F/F0 rise rate, 10–20 s post-thallium; AID 1715; normalized thallium flux at 10 µM;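 active means thallium flux slope more than 3 SD above or below the plate's solvent-only control mean, mostly below; inconclusive means the two repeat wells disagreed; inactive means no significant shift from solvent-only controls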
HEK counter1: counter-screen for KCC2 modulators: effect in parental HEK293 cells | 3,700 compounds, 46% hits | thallium flux FluoZin2, ouabain; baseline-ratio fluorescence slope, 10–20 s after thallium | thallium flux rate (normalised fluorescence) at 10 µM | AID 1716 | shares compounds with KCC2 mod;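 active means thallium flux rate significantly above the same plate's solvent-only control wells, beyond their mean plus 3 SD; inconclusive means the two replicate wells gave conflicting results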
KCC2 retest ouab: confirmation of human KCC2 modulators with ouabain; shares compounds with KCC2 mod; 3,700 compounds, 48% hits; HEK293-KCC2, thallium flux FluoZin2 fluorescence; bidirectional: low = inhibitor, high = activator; raw Tl+ flux slope (below DMSO = inhibition, above = activation) at 10 µM;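 active means thallium flux slope beyond 3 SD from same-plate DMSO control mean in most replicates, usually higher, sometimes lower; inconclusive means repeat tests gave conflicting results; inactive means no significant difference from controls in most replicates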;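 further: slope of initial-normalized fluorescence between seconds 10 and 20 after thallium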
HEK counter2: acts in parental HEK cells, second KCC2 counter-screen. shares compounds with KCC2 mod. AID 1718. thallium flux slope at 10 µM. 3,700 compounds, 33% hits. HEK293 parental, thallium flux FluoZin-2 fluorescence slope;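 active means thallium flux slope above the same plate's solvent-control mean plus 3 SD in both duplicate wells; inconclusive means duplicate wells that disagreed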;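 further: run without ouabain in cells lacking the KCC2 cotransporter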
A number is an active result; 0 = inactive; ? = inconclusive; - = no result shown.

SMILES	MrgX1 antag	MrgX1 ag	KCC2 mod	RGS4 inh	RGS4 act	MrgX1 PAM	KCC2 sec1	KCC2 bumet counter	KCC2 secondary2	HEK counter1	KCC2 retest ouab	HEK counter2
CCCCCn1c(=S)[nH]c2cc(C(=O)N3CCCC3)ccc2c1=O	0	0	0	0	0	0	-	-	-	-	-	-
Cc1ccc(OCCn2c(=O)sc3ccccc32)cc1	0	0	0	0	0	0	-	-	-	-	-	-
COC(=O)C1CCN(S(=O)(=O)c2cn(C)c(=O)n(C)c2=O)CC1	0	0	-3.4	0	0	0	0	?	0	0	0	0
CC(C(=O)Nc1ccccc1F)N1CCN(C)CC1 (configuration not stated)	0	0	-	0	0	0	-	-	-	-	-	-
CCN(CC)S(=O)(=O)c1ccc(C(=O)NCC(=O)NCCCc2ccccc2)cc1	-	-	-	0	0	-	-	-	-	-	-	-
O=c1[nH]c(-c2ccccn2)nc2sc(-c3ccccc3)cc12	-	-	4.4	0	0	-	0	0.018	0	0.033	?	0.015
CC(=O)N1CCN(C(=O)c2cc(C)nc3ccccc23)CC1	0	0	0	0	0	0	-	-	-	-	-	-
O=C(NCc1ccc(Cl)cc1)c1n[nH]c([N+](=O)[O-])c1Cl	0	0	-3.8	0	0	0	0	0.0057	?	?	0	0
COc1ccc(OC)c(S(=O)(=O)CC(=O)c2cc3ccc(OC)cc3oc2=O)c1	0	0	-	0	0	0	-	-	-	-	-	-
CC(Oc1ccccc1)C(=O)N1CCC2(CC1)CC(=O)c1ccccc1O2 (configuration not stated)	0	0	-	0	0	0	-	-	-	-	-	-
O=C(NCC1OCCc2ccccc21)c1cc(COc2c(F)cccc2F)on1 (configuration not stated)	0	0	-6	0	0	0	0	0	?	?	0.013	0
CCOC(=O)c1c(C)[nH]c(N=Nc2ccccc2)c1C	0	0	5.2	0	0	0	0	0.0097	0	0.0091	?	?
CC(=O)CSc1ncnc2sc3c(c12)CCC3	0	0	7.1	0	0	0	0	0.024	0	0.014	0.022	0.017
Cc1sc2c(c1C)c(=O)nc1n2Cc2ccccc2-1	-	-	-	0	0	-	0	0	0	0	0	0
COC(=O)c1sccc1NC(=S)OC	0	0	4.7	0	0	0	?	0.012	0	0.016	?	0.013
NC(=O)COC(=O)C1CSC2(c3ccc(F)cc3)CCC(=O)N12 (configuration not stated)	0	0	-	0	0	0	-	-	-	-	-	-
Cc1ccc(S(=O)(=O)NCC(=O)OCN2C(=O)c3ccccc3C2=O)cc1	0	0	0	0	0	0	0	0	0	0	0	0
COc1cccc(C2=CC(c3ccc(N(C)C)cc3)n3nnnc3N2)c1 (configuration not stated)	0	0	-	0	0	0	-	-	-	-	-	-
Cc1ccccc1NC(=S)N=Nc1c(O)n(C)c2ccc(S(=O)(=O)N3CCOCC3)cc12	0	0	14.8	0	0	0	0	0.0695	0	0.0231	?	?
Fc1cccc2sc(Nc3nc4c(F)cccc4s3)nc12	0	0	18	0	0	0	?	0.036	0	0.052	0.034	?
O=c1oc2ccccc2c(Nc2cc3ccccc3cc2O)c1[N+](=O)[O-]	0	0	-4.3	0	0	0	0	0	?	0	0.016	0.0083
O=C(O)COCC(=O)N1CCCN(c2nccc(C(F)(F)F)n2)CC1	0	0	-	0	0	0	-	-	-	-	-	-
COc1ccc(CCn2nnnc2CN2CCN(C(=O)c3ccco3)CC2)cc1OC	0	0	0	0	0	0	-	-	-	-	-	-
CCn1c(CNC(=O)c2ccccc2Br)nnc1SCC(=O)NC1=NCCS1	0	0	-	0	0	0	-	-	-	-	-	-
CC12CCC(=O)N1C(C(=O)NCc1ccccc1F)CS2 (configuration not stated)	0	0	-	0	0	0	-	-	-	-	-	-
SMILES	MrgX1 antag	MrgX1 ag	KCC2 mod	RGS4 inh	RGS4 act	MrgX1 PAM	KCC2 sec1	KCC2 bumet counter	KCC2 secondary2	HEK counter1	KCC2 retest ouab	HEK counter2
O=S(=O)(NCc1ccccc1)c1ccc(Cl)c(S(=O)(=O)NCc2ccccc2)c1	0	0	-	0	0	0	0	0	?	0	0.013	0
COc1ccc(NC(=O)C2CCCN(S(=O)(=O)c3ccccc3)C2)c(OC)c1 (configuration not stated)	0	0	-	0	0	0	-	-	-	-	-	-
COc1ccc(C(=O)NC(=S)N2CCCCC2)cc1[N+](=O)[O-]	0	0	6.8	0	0	0	0	0.021	0	0.012	0	?
COc1ccc(/C=C2\COc3ccccc3C2=O)cc1OC	0	0	0	0	0	0	-	-	-	-	-	-
CCCN(Cc1ccc(N(C)C)cc1)CC1CC1	0	0	0	0	0	0	-	-	-	-	-	-
CCc1n[nH]c(=S)n1/N=C/c1ccc(N(C)c2ccccc2)cc1	0	0	9.5	0	0	0	0	0.019	0	0.029	0.026	0
CC(C)c1onc(C(=O)N2CCN(Cc3ccccc3)CC2)c1[N+](=O)[O-]	0	0	-4.9	0	0	0	0	0	0.028	0	0.015	0
Cc1cccc(NC2=Nc3ccccc3N3C2=Nc2c(c(C)nn2-c2ccccc2)C3c2ccc(O)c(O)c2)c1 (configuration not stated)	0	0	0	0	0	0	-	-	-	-	-	-
Cn1cc(C(=O)NS(=O)(=O)Nc2ccc(Br)cn2)c2ccccc21	0	0	-	0	0	0	-	-	-	-	-	-
Cc1ccc(NS(=O)(=O)c2c(C)[nH]c(C)c2C(=O)N2CCCCC2)c(Cl)c1	0	0	-	0	0	0	-	-	-	-	-	-
Cc1cc(C)c(NC(=O)CNC(=O)CSc2nnc(N)s2)c(C)c1	0	0	-	0	0	0	-	-	-	-	-	-
O=C(CNC(=O)c1ccc(Br)o1)NCc1cccc(Cl)c1	0	0	-	0	0	0	-	-	-	-	-	-
COCC(=O)N1CCC(Oc2ccc(C(=O)N3CCN(C)C[C@@H]3C(C)C)cc2)CC1	-	-	-	0	0	-	-	-	-	-	-	-
